Measured values from ChEMBL document CHEMBL4270568, “Identification, structural modification, and dichotomous effects on human immunodeficiency virus type 1 (HIV-1) replication of ingenane esters from Euphorbia kansui” (Eur J Med Chem, 2018).
Activity calls are given as the source filed them. No cut-off for these calls is given here.

What was measured:
[1] = test system: Human immunodeficiency virus 1; assay: Antiviral activity against Human immunodeficiency virus 1 NL4-3 infected in human MT4 cells measured on day 3 post infection by Nano-Glo luciferase reporter gene assay; type: functional, organism-based; settings: Human immunodeficiency virus 1, NL4-3, MT4, 72 h
Outline: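 HIV-1 NL4-3 Nanoluc-sec reporter virus at 50 TCID50/well infects MT4 cells (1 × 10⁵ cells/mL) in the presence of graded compound concentrations. On day 3 post-infection, supernatant is assayed for secreted NanoLuc luciferase.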

[2] = Selectivity index, ratio of CC50 for human MT4 cells to EC50 for Human immunodeficiency virus 1 NL4-3 infected in human MT4 cells; type: toxicity, cell-based; settings: read-out: Ratio CC50/EC50
Outline: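 SI = CC50/EC50. CC50 is from a 3-day CytoTox-Glo assay on MT4 cells. EC50 is from MT4 cells infected with 50 TCID50/well NL4-3 Nanoluc-sec and given graded compound, with supernatant luciferase read on day 3 as 50% reduction.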

MT4 = assay: Cytotoxicity against human MT4 cells after 3 days by CytoTox-Glo assay; type: cell-based; settings: mt4, 72 h
Outline: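 MT4 cells cultured for 3 days with various compound concentrations. Cytotoxicity is read by CytoTox-Glo following the manufacturer's protocol. CC50 = concentration causing 50% reduction of cell viability.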

[3] = test system: Human immunodeficiency virus 1; assay: Potency index, ratio AZT EC50 to test compound EC50 for Human immunodeficiency virus 1 NL4-3 infected in human MT4 cells; type: functional
[4] = test system: Human immunodeficiency virus 1; assay: Reactivation of latent HIV1 infected in human U1 cells assessed as increase in p24 production after 72 hrs by ELISA; type: functional, organism-based; settings: Human immunodeficiency virus 1, U1, 72 h
Outline: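 Latently infected U1 cells (2×10⁵ cells/mL) incubated with various compound concentrations at 37 °C for 72 h. Culture supernatant p24 is measured by ELISA. EC50 = concentration activating p24 production by 50%, fitted by non-linear regression.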

[5] = Cytotoxicity against human U937 cells after 3 days by CytoTox-Glo assay; type: cell-based, U-937
Outline: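 U937 cytotoxicity is run by the same method as for MT4: 3-day culture with various compound concentrations, CytoTox-Glo read-out, and CC50 taken as 50% reduction of viability.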

[6] = test system: Human immunodeficiency virus 1; assay: Reactivation of latent HIV1 infected in human J-Lat A2 cells assessed as increase in GFP expression at 10 to 50 nM after 72 hrs by flow cytometric method; type: functional, organism-based
Outline: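 J-Lat (A2) cells (1×10⁶ cells/well) incubated with various concentrations of latency reversing agents at 37 °C for 72 h. GFP-expressing cells are quantified by flow cytometry.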

SMILES	EC50 [1] [nM]	selectivity ratio [2]	CC50 (MT4) [nM]	Ratio EC50 [3]	EC50 [4] [nM]	CC50 at 72 h [5] [nM]	Activity [6]
C/C=C(\C)C(=O)O[C@H]1C(C)=C[C@]23C(=O)[C@@H](C=C(C)[C@@H](O)[C@]12O)[C@H]1[C@@H](C[C@H]3C)C1(C)C	209	> 46					
CC(=O)O[C@H]1C(C)=C[C@]23C(=O)[C@@H](C=C(C)[C@@H](OC(=O)c4ccccc4)[C@]12O)[C@H]1[C@@H](C[C@H]3C)C1(C)C	367	> 23	> 8400				
Cc1cn([C@H]2C[C@H](N=[N+]=[N-])[C@@H](CO)O2)c(=O)[nH]c1=O [ZIDOVUDINE]			> 400				
CCCCCCCCCCCC(=O)O[C@@]12C[C@@H](C)[C@]34C=C(C)[C@H](O)[C@@]3(O)[C@H](O)C(CO)=C[C@H](C4=O)[C@@H]1C2(C)C	33.7	> 273	> 9200				
CC1=C[C@]23C(=O)[C@@H](C=C(CO)[C@@H](O)[C@]2(O)[C@H]1OC(=O)c1ccc2ccccc2c1)[C@H]1[C@@H](C[C@H]3C)C1(C)C	1.3	> 6150	> 8000	10	2.4	> 20000	Active
CC1=C[C@]23C(=O)[C@@H](C=C(CO)[C@@H](O)[C@]2(O)[C@H]1O)[C@H]1[C@@H](C[C@H]3C)C1(C)C [INGENOL]	> 11500	> 10	> 11500				
C/C=C/C(=O)O[C@@H]1C(C)=C[C@@H]2C(=O)[C@]3(C=C(C)[C@H](O)[C@@]13O)[C@H](C)C[C@@H]1[C@H]2C1(C)C	630	> 16	> 10000				
CC1=C[C@@H]2C(=O)[C@]3(C=C(C)[C@H](OC(=O)c4ccccc4)[C@@]3(O)[C@@H]1O)[C@H](C)C[C@@H]1[C@H]2C1(C)C	30.5	> 302	> 9200				
COc1ccc(C(=O)O[C@@H]2C(C)=C[C@@H]3C(=O)[C@]4(C=C(C)[C@H](O)[C@@]24O)[C@H](C)C[C@@H]2[C@H]3C2(C)C)cc1	434	> 20	> 8600				
COc1ccc(C(=O)O[C@H]2C(C)=C[C@]34C(=O)[C@@H](C=C(C)[C@@H](O)[C@]23O)[C@H]2[C@@H](C[C@H]4C)C2(C)C)cc1	134	> 64	> 8600				
C/C=C(/C)C(=O)O[C@H]1C(C)=C[C@]23C(=O)[C@@H](C=C(CO)[C@@H](O)[C@]12O)[C@H]1[C@@H](C[C@H]3C)C1(C)C [INGENOL MEBUTATE]	4.5	> 2070	> 9300		4.2		Active
CC1=C[C@@H]2C(=O)[C@]3(C=C(C)[C@H](OC(=O)c4ccc5ccccc5c4)[C@@]3(O)[C@@H]1O)[C@H](C)C[C@@H]1[C@H]2C1(C)C	15.1	> 543	> 8200				
CC(=O)OCC1=C[C@@H]2C(=O)[C@]3(C=C(C)[C@H](O)[C@@]3(O)[C@@H]1O)[C@H](C)C[C@@H]1[C@H]2C1(C)C	1080	> 10	> 10300				
CC1=C[C@@H]2C(=O)[C@]3(C=C(C)[C@H](OC(=O)/C=C/c4ccccc4)[C@@]3(O)[C@@H]1O)[C@H](C)C[C@@H]1[C@H]2C1(C)C	188	> 45	> 8700				
CC1=C[C@@H]2C(=O)[C@]3(C=C(C)[C@H](O)[C@@]3(O)[C@@H]1OC(=O)/C=C/c1ccccc1)[C@H](C)C[C@@H]1[C@H]2C1(C)C	396	> 22	> 8700				
CC1=C[C@@H]2C(=O)[C@]3(C=C(C)[C@H](O)[C@@]3(O)[C@@H]1O)[C@H](C)C[C@@H]1[C@H]2C1(C)C	> 12000	> 10	> 12000				
C/C=C/C(=O)O[C@H]1C(C)=C[C@]23C(=O)[C@@H](C=C(C)[C@@H](O)[C@]12O)[C@H]1[C@@H](C[C@H]3C)C1(C)C	600	> 17	> 10000				
CCCCCCCC(=O)O[C@H]1C(C)=C[C@]23C(=O)[C@@H](C=C(C)[C@@H](O)[C@]12O)[C@H]1[C@@H](C[C@H]3C)C1(C)C	145	> 59.9	> 8700				
CC1=C[C@@H]2C(=O)[C@]3(C=C(C)[C@H](O)[C@@]3(O)[C@@H]1OC(=O)c1ccc3ccccc3c1)[C@H](C)C[C@@H]1[C@H]2C1(C)C	15.5	> 179	> 8200				
CCCCCCCCCCCC(=O)O[C@@]12C[C@@H](C)[C@]34C=C(C)[C@H](OC(=O)C(C)C(C)C)[C@@]3(O)[C@H](O)C(CO)=C[C@H](C4=O)[C@@H]1C2(C)C (some centres undefined)	0.8	> 7500	> 6200				
CC1=C[C@@H]2C(=O)[C@]3(C=C(C)[C@H](O)[C@@]3(O)[C@@H]1OC(=O)c1ccccc1)[C@H](C)C[C@@H]1[C@H]2C1(C)C	42.6	> 216	> 9200				
C/C=C(/C)C(=O)O[C@H]1C(C)=C[C@]23C(=O)[C@@H](C=C(C)[C@@H](O)[C@]12O)[C@H]1[C@@H](C[C@H]3C)C1(C)C	426	> 22.8	> 9700				
